This is a sample that favours compounds with a hit; in the whole collection about 3.4% have one here.
SF1 activator = activators of human SF-1, primary screen, cell-based, CHO-K1, Gal4-SF-1 LBD, luciferase luminescence | Steroidogenic factor 1 (Homo sapiens), Q13285 | activation, % at 10 µM | AID 522, 2006 | 65,000 compounds, 1.9% hits | CHO-K1 Gal4-SF-1 LBD luciferase reporter; % increase over DMSO SF-1-specific signal;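 active = activation above the mean activation of all tested compounds plus 3 SD, cut at about 50% in these data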
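Material: CHO-K1 cells with Gal4–hSF-1 LBD chimera plus Gal4-driven luciferase / Input: 4,000 CHO-K1 cells per well / Incubation: compound exposure 20 h at 37 °C / Signal: luminescence read 15 min after SteadyLite luciferase reagent, after room-temperature equilibration / Read-out: percent activation versus DMSO / Benchmarks: DMSO negative control and −SF1 background wells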
RORa activator = activators of orphan receptor RORA, primary screen, cell-based, luminescence | Nuclear receptor ROR-alpha (Homo sapiens), P35398 | CHO-K1 Gal4-RORA LBD luciferase reporter; percent increase over mock-subtracted basal signal | activation, % at 10 µM | 65,000 compounds, 1.5% hits;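 active = activation above the mean of all tested compounds plus 3 SD, cut at about 49% in these data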
Hsp90 inh = tumor Hsp90 inhibitors, primary screen, cell lysate, fluorescence polarization, NCI-N417 lysate; Cy3B-geldanamycin FP displacement; AID 429, 2006; Heat shock protein HSP 90-alpha (Homo sapiens), P07900; inhibition, % at 30 µM; 64,000 compounds, 0.35% hits;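 active = inhibition above 50%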
JNK3 blocker = JNK3 kinase activity inhibitors, primary screen, biochemical, human, purified enzyme; Mitogen-activated protein kinase 10 (Homo sapiens), P53779; HTS; inhibition, % at 8 µM; 60,000 compounds, 0.61% hits; in the data active = inhibition above about 17%
Target sequence (P53779 whole entry, looked up): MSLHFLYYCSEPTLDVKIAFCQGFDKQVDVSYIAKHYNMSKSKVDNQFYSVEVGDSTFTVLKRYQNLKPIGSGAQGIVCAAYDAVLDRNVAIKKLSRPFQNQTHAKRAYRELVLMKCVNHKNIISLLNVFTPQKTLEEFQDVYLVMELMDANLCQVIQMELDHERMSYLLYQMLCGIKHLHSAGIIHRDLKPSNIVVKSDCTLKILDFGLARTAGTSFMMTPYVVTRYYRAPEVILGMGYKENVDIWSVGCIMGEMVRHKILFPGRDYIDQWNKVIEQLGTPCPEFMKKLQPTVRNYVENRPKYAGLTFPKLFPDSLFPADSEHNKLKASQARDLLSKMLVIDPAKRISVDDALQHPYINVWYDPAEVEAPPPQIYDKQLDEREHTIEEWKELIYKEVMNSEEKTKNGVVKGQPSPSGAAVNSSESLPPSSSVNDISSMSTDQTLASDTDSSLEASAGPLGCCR
Cdc25B inh = inhibitors of Cdc25B phosphatase catalytic domain, primary screen, biochemical, OMFP fluorescence; M-phase inducer phosphatase 2 (Homo sapiens), P30305; recombinant Cdc25B, OMFP fluorescence Ex485/Em525; inhibition, %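 (compounds tested at 10 µM final in the well)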; 65,000 compounds, 0.1% hits; AID 368, 2006; in the data active = inhibition above about 50%
MKP-1 inh = MKP-1 phosphatase inhibitors, primary screen, biochemical, in vitro; Dual specificity protein phosphatase 1 (Homo sapiens), P28562; recombinant MKP-1, OMFP hydrolysis fluorescence; inhibition, %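 (compounds tested at a single concentration somewhere between 10 and 100 µM)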; 65,000 compounds, 0.15% hits;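 active = inhibition above about 50%, limit read from the data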
Redox 05 DTT = redox cycling H2O2 generation, 0.5 mM DTT, dose response, artefact control, biochemical, Cdc25B catalytic domain | AID 682, 2007 | EC50, µM | cell-free redox cycling H2O2 generation | 30 compounds, 50% hits | shares compounds with Cdc25B inh; in the data active = EC50 below about 30 µM
Redox H2O2 1DTT = redox cycling H2O2 generation, 1 mM DTT, dose response, artefact control, biochemical, 1.0 mM DTT, Cdc25B catalytic domain; EC50, µM; AID 683, 2007; shares compounds with Cdc25B inh; 30 tested, under 10 active; cell-free redox cycling H2O2 generation; in the data active = EC50 below about 50 µM
Redox H2O2 = redox cycling hydrogen peroxide production, dose response, artefact control, biochemical, probe assessment; AID 672, 2007; shares compounds with MKP-1 inh; EC50, µM; Redox cycling H2O2 generation, DTT, phenol red/HRP; 60 tested, under 10 active; call rule not given here
Numbers stand for hits; i = inactive; nt = no result given.

SMILES | SF1 activator | RORa activator | Hsp90 inh | JNK3 blocker | Cdc25B inh | MKP-1 inh | others
CC(C)(C)c1cc(C=C(C#N)C#N)cc(C(C)(C)C)c1O | nt | nt | i | nt | nt | nt
N[C@@H](Cn1cc(I)c(=O)[nH]c1=O)C(=O)O | nt | nt | i | nt | nt | nt
CCN1C[C@]2(C)CC[C@H](O)[C@@]34C5C[C@@H]6[C@@H](OC)C[C@@](O)(C5[C@H]6O)[C@@H](CC23)C14 (stereo partly specified) | nt | nt | i | nt | nt | nt
CC(O)C(C)OC(=O)[C@@H]1C[C@@H]2c3cccc4c3c(cn4C(C)C)C[C@H]2N(C)C1 (stereo partly specified) | nt | nt | i | nt | nt | nt
CN(C)[C@@H]1C(=O)C(C(N)=O)=C(O)[C@@]2(O)C(=O)C3=C(O)c4c(O)cccc4[C@@](C)(O)[C@H]3C[C@@H]12 | i | i | 72 | i | i | i
Cc1ccc(-n2c(O)c(C=NCc3cccnc3)c(=O)[nH]c2=O)cc1C | i | i | i | i | i | i
CCN(CC)C(=O)c1ccc(NC(=O)Cn2nc(C)c3ccccc3c2=O)cc1 | i | i | i | nt | 71 | i
Cn1ncnc2c(=O)n(C)c(=O)nc1-2 | i | i | 91 | 60 | 102 | 101 | Redox 05 DTT=1.2;Redox H2O2 1DTT=3.2;Redox H2O2=11
C[C@]12CC[C@H]3[C@@H](CCC4C[C@H](O)CC[C@@]43C)[C@@H]1CC[C@@H]2O (stereo partly specified) | nt | nt | i | nt | nt | nt
COc1cc(C=C(C#N)C#N)cc(O)c1O | nt | nt | 69 | nt | nt | nt
N#CC(=Cc1ccc(O)c(O)c1)C(N)=S | nt | nt | 52 | nt | nt | nt
N#CC(C#N)=Cc1ccc(O)c(O)c1 | nt | nt | 63 | nt | nt | nt
N[C@@H](Cn1ccc(=O)[nH]c1=O)C(=O)O | nt | nt | i | nt | nt | nt
c1ccc2sc(C3(N4CCCCC4)CCCCC3)cc2c1 | nt | nt | i | nt | nt | nt
O=C(NC1(C(F)(F)F)Oc2ccc(Cl)cc2O1)N1CCC2(CC1)OCCO2 (stereo unspecified) | i | i | 64 | nt | i | i
CN(C)[C@@H]1C(=O)C(C(N)=O)=C(O)[C@@]2(O)C(=O)C3=C(O)c4c(O)ccc(Cl)c4[C@@](C)(O)C3C[C@@H]12 (stereo partly specified) | i | i | i | i | i | i
C[C@H]1CCCC(=O)CCCCCc2cc(O)cc(O)c2C(=O)O1 | i | i | 88 | i | i | i
CCn1c(=O)n(CC(=O)N2CCC3(CC2)OCCO3)c(=O)c2ccccc21 | i | i | i | i | 53 | i
Cc1ccc(-n2c(O)c(C=Nc3ccccc3N)c(=O)[nH]c2=O)cc1C | i | 55 | i | i | i | i
